The source made the active and inactive calls. The rule behind the calls is not given here.
Assays:
[1] = Oral bioavailability in ICR mouse at 5 mg/kg measured up to 24 hrs by LC-MS/MS analysis; format: ADME, organism-based; conditions: in vivo
Summary of the method: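 Male ICR mice. IV 2 mg/kg and PO 5 mg/kg, both in 10% PEG400 + 90% PBS adjusted to pH 8.0. Plasma sampled to 24 h; F from IV and PO exposure.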

Mus musculus = assay: In vivo induction of androgen receptor degradation in human VCaP cells xenografted in CB17 SCID mouse assessed as reduction in TMPRSS2 mRNA level at 12.5 mg/kg, po measured after 6 to 24 hrs by qRT-PCR analysis; format: functional, organism-based; conditions: time 6-24 hrs
[2] = Plasma protein binding in mouse at 1 uM after 5 hrs by equilibrium dialysis based LC-MS/MS analysis; format: ADME, cell-free
Summary of the method: (§1)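 Equilibrium dialysis of pooled plasma of each species spiked at 1 μM against 0.1 M sodium phosphate, pH 7.4. 5 h at 37 °C with shaking at 60 rpm. Both sides matrix-matched, ACN/IS quench, LC/MS. % bound = 100 − (buffer/plasma peak-area ratio × 100); recovery also calculated. Warfarin as reference.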

[3] = Half life in ICR mouse at 2 mg/kg, iv measured upto 24 hrs by LC-MS/MS analysis; format: ADME, organism-based; conditions: in vivo
Summary of the method: (§2)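 Male ICR mice (2 mg/kg), male SD rats (1 mg/kg) or male Beagle dogs (1 mg/kg) given a single intravenous dose in 10% PEG400 + 90% PBS adjusted to pH 8.0 with NaOH.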

[4] = Clearance in ICR mouse at 2 mg/kg, iv measured upto 24 hrs by LC-MS/MS analysis; format: ADME, organism-based; conditions: in vivo; summary of the method: as §2
[5] = AUC(0 to t) in Sprague-Dawley rat at 1 mg/kg, iv measured upto 24 hrs by LC-MS/MS analysis; format: ADME, organism-based; set-up: time < 24 hrs, dose 1 mg/kg, route iv; conditions: in vivo; summary of the method: as §2
Cytochrome P450 2D6 = Cytochrome P450 2D6 (Homo sapiens, UniProt P10635); assay: Inhibition of CYP2D6 in human liver microsomes preincubated for 5 mins followed by NADPH addition and measured after 10 mins by LC/MS analysis; format: ADME, Microsome
Cytochrome P450 2D6, sequence (P10635 whole entry): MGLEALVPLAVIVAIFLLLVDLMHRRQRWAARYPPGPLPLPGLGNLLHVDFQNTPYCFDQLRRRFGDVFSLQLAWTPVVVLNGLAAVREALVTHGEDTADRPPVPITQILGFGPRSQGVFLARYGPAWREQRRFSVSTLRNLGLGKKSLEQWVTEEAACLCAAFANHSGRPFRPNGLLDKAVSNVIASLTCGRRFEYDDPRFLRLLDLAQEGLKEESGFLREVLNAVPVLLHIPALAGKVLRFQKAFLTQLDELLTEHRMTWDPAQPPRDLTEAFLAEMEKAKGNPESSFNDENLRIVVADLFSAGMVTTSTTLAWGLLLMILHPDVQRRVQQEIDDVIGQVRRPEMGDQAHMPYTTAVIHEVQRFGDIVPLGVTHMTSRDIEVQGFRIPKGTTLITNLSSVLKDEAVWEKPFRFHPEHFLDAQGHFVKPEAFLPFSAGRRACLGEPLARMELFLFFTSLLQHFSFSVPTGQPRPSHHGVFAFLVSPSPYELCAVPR

LNCaP = assay: Induction of androgen receptor degradation in human LNCaP cells at 100 nM pretreated with MLN4924 for 2 hrs followed by compound addition and 3 hrs by Western blot analysis; format: functional, cell-based; conditions: time 5.0 hrs
Summary of the method: (§3)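 LNCaP or VCaP cells pretreated 2 h with DMSO, ARi-12 (10 μM), thalidomide (10 μM), MG-132 (3 μM) or MLN4924 (0.5 μM), then given degrader at 100 nM for 3 h. AR measured by Western blot with GAPDH as loading control.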

Cytochrome P450 3A4 = Cytochrome P450 3A4 (Homo sapiens, UniProt P08684); assay: Inhibition of CYP3A4 in human liver microsomes using testosterone as substrate preincubated for 5 mins followed by NADPH addition and measured after 5 mins by LC/MS analysis; format: ADME, Microsome
Cytochrome P450 3A4, sequence (P08684 whole entry): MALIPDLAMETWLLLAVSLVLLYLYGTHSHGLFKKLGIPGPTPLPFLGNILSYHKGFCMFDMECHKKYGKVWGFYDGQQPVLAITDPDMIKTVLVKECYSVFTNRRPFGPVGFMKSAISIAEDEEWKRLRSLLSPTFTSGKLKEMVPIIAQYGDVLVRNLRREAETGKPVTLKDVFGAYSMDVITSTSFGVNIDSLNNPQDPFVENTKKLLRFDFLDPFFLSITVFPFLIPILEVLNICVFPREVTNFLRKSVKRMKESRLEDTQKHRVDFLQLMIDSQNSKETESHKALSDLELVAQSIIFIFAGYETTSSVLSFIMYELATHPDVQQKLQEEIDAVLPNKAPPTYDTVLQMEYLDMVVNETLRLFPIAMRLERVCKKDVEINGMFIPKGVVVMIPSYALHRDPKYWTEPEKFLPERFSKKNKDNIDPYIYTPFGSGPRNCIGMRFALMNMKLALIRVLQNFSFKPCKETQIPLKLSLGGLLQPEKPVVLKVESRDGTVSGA

[6] = Volume of distribution at steady state in Sprague-Dawley rat at 1 mg/kg, iv measured upto 24 hrs by LC-MS/MS analysis; format: ADME, organism-based; conditions: in vivo
Cytochrome P450 1A2 = target: T1, Cytochrome P450 1A2 (Homo sapiens, UniProt P05177); assay: Inhibition of CYP1A2 in human liver microsomes preincubated for 5 mins followed by NADPH addition and measured after 10 mins by LC/MS analysis; format: ADME, Microsome
T1 sequence (P05177 whole entry): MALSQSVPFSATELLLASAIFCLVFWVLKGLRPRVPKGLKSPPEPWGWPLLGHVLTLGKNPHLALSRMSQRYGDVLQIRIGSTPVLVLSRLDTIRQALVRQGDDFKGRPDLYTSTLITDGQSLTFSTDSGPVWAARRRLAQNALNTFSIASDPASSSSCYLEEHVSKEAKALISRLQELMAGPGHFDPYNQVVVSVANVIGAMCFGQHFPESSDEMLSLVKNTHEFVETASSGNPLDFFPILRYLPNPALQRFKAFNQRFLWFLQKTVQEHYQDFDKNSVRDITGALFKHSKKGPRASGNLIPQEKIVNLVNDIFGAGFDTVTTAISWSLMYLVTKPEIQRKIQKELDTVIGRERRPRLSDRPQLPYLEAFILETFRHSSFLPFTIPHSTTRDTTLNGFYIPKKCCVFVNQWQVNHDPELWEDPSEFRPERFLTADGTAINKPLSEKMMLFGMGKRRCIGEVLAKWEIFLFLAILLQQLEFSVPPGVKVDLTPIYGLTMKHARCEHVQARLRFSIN
Summary of the method: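 Human liver microsomes (0.2 mg/mL stock) in 0.1 M potassium phosphate pH 7.4, prewarmed 5 min at 37 °C with test compound. Phenacetin as substrate; reaction started with NADPH (8 mM stock) and run 10 min, in duplicate. α-Naphthoflavone as reference inhibitor; LC/MS read-out.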

[7] = Cmax in Beagle dog at 3 mg/kg, po measured up to 24 hrs by LC-MS/MS analysis; format: ADME, organism-based, Canis lupus familiaris; set-up: time < 24 hrs, dose 3 mg/kg, route po; conditions: in vivo
Summary of the method: (§4)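 Male Beagle dogs dosed orally at 3 mg/kg in 90% PEG400 + 10% Cremophor.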

[8] = Metabolic stability in rat hepatocytes assessed as half life at 1 uM measured upto 120 mins in presence of NADPH by LC-MS/MS analysis; format: ADME, cell-based, Hepatocyte; conditions: 2 h
[9] = Plasma protein binding in human at 1 uM after 5 hrs by equilibrium dialysis based LC-MS/MS analysis; format: ADME, cell-free; summary of the method: as §1
[10] = Metabolic stability in mouse hepatocytes assessed as half life at 1 uM measured upto 120 mins in presence of NADPH by LC-MS/MS analysis; format: ADME, cell-based, Hepatocyte; conditions: 2 h
Cytochrome P450 2B6 = target: T2, Cytochrome P450 2B6 (Homo sapiens, UniProt P20813); assay: Inhibition of CYP2B6 in human liver microsomes preincubated for 5 mins followed by NADPH addition and measured after 10 mins by LC/MS analysis; format: ADME, Microsome
T2 sequence (P20813 whole entry): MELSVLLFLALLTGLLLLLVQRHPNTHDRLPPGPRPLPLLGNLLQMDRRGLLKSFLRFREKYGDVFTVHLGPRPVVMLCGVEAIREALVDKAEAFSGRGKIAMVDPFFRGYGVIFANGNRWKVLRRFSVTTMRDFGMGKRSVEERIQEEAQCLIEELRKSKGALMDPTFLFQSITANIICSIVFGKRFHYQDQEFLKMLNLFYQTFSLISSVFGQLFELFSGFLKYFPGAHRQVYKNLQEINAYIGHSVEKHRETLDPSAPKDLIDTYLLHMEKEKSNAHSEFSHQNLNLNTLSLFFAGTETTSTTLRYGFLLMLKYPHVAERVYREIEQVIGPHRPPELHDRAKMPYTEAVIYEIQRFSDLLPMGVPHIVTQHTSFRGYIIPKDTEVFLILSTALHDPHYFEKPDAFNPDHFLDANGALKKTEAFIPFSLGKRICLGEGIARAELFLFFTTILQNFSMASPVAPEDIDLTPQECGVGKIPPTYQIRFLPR

VCaP = assay: Induction of androgen receptor degradation in human VCaP cells at 100 nM pretreated with MLN4924 for 2 hrs followed by compound addition and 3 hrs by Western blot analysis; format: functional, cell-based; conditions: time 5.0 hrs; summary of the method: as §3
[11] = AUC(0 to t) in Beagle dog at 3 mg/kg, po measured up to 24 hrs by LC-MS/MS analysis; format: ADME, organism-based, Canis lupus familiaris; set-up: time < 24 hrs, dose 3 mg/kg, route po; conditions: in vivo; summary of the method: as §4
[12] = AUC(0 to t) in Beagle dog at 1 mg/kg, iv measured upto 24 hrs by LC-MS/MS analysis; format: ADME, organism-based, Canis lupus familiaris; set-up: time < 24 hrs, dose 1 mg/kg, route iv; conditions: in vivo; summary of the method: as §2

With `C[C@H]1CC2(CCN(c3ccc(C(=O)N4CCN(C5CN(c6ccc7c(c6)C(=O)N(C6CCC(=O)NC6=O)C7=O)C5)CC4)cc3)CC2)CN1c1ccc(C#N)c(Cl)c1` (some centres undefined) the F [1] was 53%, the Activity (Mus musculus) was “Active” and the PPB [2] was 99.2%. For the same molecule, the t1/2 [3] was 5 h, the clearance [4] was 3.7 mL/min/kg and the AUCt [5] was 1560 ng·h/mL. The IC50 (Cytochrome P450 2D6) was > 10 µM, the Activity (LNCaP) was “inactive” and the IC50 (Cytochrome P450 3A4) was > 10 µM. For the same molecule, the Vdss [6] was 1.3 L/kg, the IC50 (Cytochrome P450 1A2) was > 10 µM and the Cmax [7] was 294 ng/mL. For the same molecule, the t1/2 [8] was > 2 h, the PPB [9] was 99.1% and the t1/2 [10] was > 2 h. For the same molecule, the IC50 (Cytochrome P450 2B6) was > 10 µM, the Activity (VCaP) was “inactive” and the AUCt [11] was 4460 ng·h/mL. The AUCt [12] was 3240 ng·h/mL.

— ChEMBL document CHEMBL5331127, “Discovery of ARD-2051 as a Potent and Orally Efficacious Proteolysis Targeting Chimera (PROTAC) Degrader of Androgen Receptor for the Treatment of Advanced Prostate Cancer” (J Med Chem, 2023)
